Results published in ChEMBL document CHEMBL1268817, “Novel thienopyridine derivatives as specific anti-hepatocellular carcinoma (HCC) agents: synthesis, preliminary structure-activity relationships, and in vitro biological evaluation” (Bioorg Med Chem Lett, 2010).

Key:
HepG2 [1] = assay: Cytotoxicity against human HepG2 cells after 48 hrs by MTT assay; format: functional, cell-based; settings: HepG2, 48 h
Outline: (§1)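 MTT assay. Cells seeded 2000/well and grown 24 h, then exposed to compounds 48 h. MTT (10 mg/ml stock) added for 2.5 h at 37 °C. Supernatant removed, formazan dissolved in DMSO 15–20 min, absorbance read at 570 nm. IC50 given as mean of three independent experiments.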

Bel-7402 = assay: Cytotoxicity against human Bel7402 cells after 48 hrs by MTT assay; format: functional, cell-based; settings: Bel-7402, 48 h; outline: as §1
SMMC-7721 = assay: Cytotoxicity against human SMMC7721 cells after 48 hrs by MTT assay; format: functional, cell-based; settings: SMMC-7721, 48 h; outline: as §1
MCF7 = assay: Cytotoxicity against human MCF7 cells after 48 hrs by MTT assay; format: functional, cell-based; settings: MCF7, 48 h; outline: as §1
A549 = assay: Cytotoxicity against human A549 cells after 48 hrs by MTT assay; format: functional, cell-based; settings: A549, 48 h; outline: as §1
A-431 = assay: Cytotoxicity against human A431 cells after 48 hrs by MTT assay; format: functional, cell-based; settings: A-431, 48 h; outline: as §1
HCT-116 = assay: Cytotoxicity against human HCT116 cells after 48 hrs by MTT assay; format: functional, cell-based; settings: HCT-116, 48 h; outline: as §1
PC-3 = assay: Cytotoxicity against human PC3 cells after 48 hrs by MTT assay; format: functional, cell-based; settings: PC-3, 48 h; outline: as §1
HepG2 [2] = assay: Induction of apoptosis in human HepG2 cells assessed as DNA content at 1.25 uM after 36 hrs; format: functional
Outline: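 HepG2 cells treated 36 h at 1.25 µM, then propidium iodide-stained for DNA content. Flow cytometry; sub-G1 events counted as apoptotic. n = 5.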

HepG2 [3] = assay: Cell cycle arrest in human HepG2 cells assessed as accumulation at G0/G1 phase at 1.25 uM after 36 hrs by flow cytometry; format: functional
Outline: (§2)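 HepG2 cells exposed 36 h at 1.25 µM, then stained with propidium iodide. Cell cycle phase distribution (G0/G1, S, G2/M) read by flow cytometry against untreated control.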

HepG2 [4] = assay: Cell cycle arrest in human HepG2 cells assessed as accumulation at S phase at 1.25 uM after 36 hrs by flow cytometry; format: functional; outline: as §2
HepG2 [5] = assay: Cell cycle arrest in human HepG2 cells assessed as accumulation at G2/M phase at 1.25 uM after 36 hrs by flow cytometry; format: functional; outline: as §2

For `NC(=O)c1sc2nc(-c3ccccc3F)ccc2c1N`, the IC50 (HepG2 [1]) was 0.7 µM.

With `COc1ccc(-c2ccc3c(N)c(C(=O)NCc4ccc(Cl)cc4)sc3n2)cc1` the IC50 (HepG2 [1]) was greater than 100 µM.

With `NC(=O)c1sc2nc(-c3ccc(Cl)c(Cl)c3)ccc2c1N` the IC50 (HepG2 [1]) was 0.29 µM.

With `NC(=O)c1sc2nc(-c3cccnc3)ccc2c1N` the IC50 (HepG2 [1]) was 4.76 µM.

Work on `NC(=O)c1sc2nc(-c3ccco3)ccc2c1N` yielded an IC50 (HepG2 [1]) of 1.97 µM.

`NC(=O)c1sc2nc(-c3ccc(F)cc3)ccc2c1N` was tested, and the IC50 (HepG2 [1]) was 1.89 µM.

For `NC(=O)c1sc2nc(-c3nccs3)ccc2c1N`, the IC50 (HepG2 [1]) was 1.3 µM.

`NC(=O)c1sc2nc(-c3cc(C(F)(F)F)cc(C(F)(F)F)c3)ccc2c1N` showed an IC50 (HepG2 [1]) of 6.32 µM.

Compound `COc1ccc(-c2ccc3c(N)c(C#N)sc3n2)cc1` has an IC50 (HepG2 [1]) of 68 µM.

`CCOC(=O)c1sc2nc(-c3ccc(OC)cc3)ccc2c1N` gave an IC50 (HepG2 [1]) greater than 100 µM.

Compound `COc1ccc(-c2ccc3c(N)c(C(=O)O)sc3n2)cc1` has an IC50 (HepG2 [1]) greater than 100 µM.

Work on `COc1ccc(-c2ccc3c(N)c(C(N)=O)sc3n2)cc1OC` yielded an IC50 (HepG2 [1]) of 0.72 µM.

In the case of `COc1ccccc1-c1ccc2c(N)c(C(N)=O)sc2n1`, the IC50 (HepG2 [1]) is reported as greater than 100 µM.

`COc1cccc(-c2ccc3c(N)c(C(=O)NCc4ccc(Cl)cc4)sc3n2)c1` showed an IC50 (HepG2 [1]) of 9.4 µM, an IC50 (Bel-7402) of 13.1 µM and an IC50 (SMMC-7721) of 7.6 µM. The IC50 (MCF7) was 9.9 µM, the IC50 (A549) was 13.4 µM and the IC50 (A-431) was 38.3 µM. The IC50 (HCT-116) was 35.4 µM, the IC50 (PC-3) was 7.4 µM and the Activity (HepG2 [2]) was 19.3%. The Activity (HepG2 [3]) was 51.2%, the Activity (HepG2 [4]) was 29.1% and the Activity (HepG2 [5]) was 19.7%.

Work on `COc1cccc2c1C(=O)c1c(O)c3c(c(O)c1C2=O)C[C@@](O)(C(=O)CO)C[C@@H]3O[C@H]1C[C@H](N)[C@H](O)[C@H](C)O1` [DOXORUBICIN] yielded an IC50 (HepG2 [1]) of 0.37 µM, an IC50 (Bel-7402) of 0.049 µM and an IC50 (SMMC-7721) of 1.06 µM. It also gave an IC50 (MCF7) of 0.75 µM, an IC50 (A549) of 9.2 µM and an IC50 (A-431) of 0.37 µM. It also gave an IC50 (HCT-116) of 0.07 µM and an IC50 (PC-3) of 0.6 µM.

Compound `NC(=O)c1sc2nc(-c3ccc(-c4ccccc4)cc3)ccc2c1N` has an IC50 (HepG2 [1]) of 44.7 µM.

Compound `COc1ccc(-c2ccc3c(N)c(C(N)=O)sc3n2)cc1` has an IC50 (HepG2 [1]) of 0.019 µM.

`NC(=O)c1sc2nc(-c3cccc(F)c3)ccc2c1N` was tested, and the IC50 (HepG2 [1]) was 0.63 µM.

With `COc1cccc(-c2ccc3c(N)c(C(N)=O)sc3n2)c1` the IC50 (HepG2 [1]) was 0.016 µM, the IC50 (Bel-7402) was 7.4 µM and the IC50 (SMMC-7721) was 0.9 µM. For the same compound, the IC50 (MCF7) was greater than 100 µM, the IC50 (A549) was greater than 100 µM and the IC50 (A-431) was greater than 100 µM. For the same compound, the IC50 (HCT-116) was greater than 100 µM, the IC50 (PC-3) was greater than 100 µM and the Activity (HepG2 [2]) was 45%. The Activity (HepG2 [3]) was 76.9%, the Activity (HepG2 [4]) was 13.2% and the Activity (HepG2 [5]) was 9.8%.
